STAT1 activator – increases IFN-gamma driven STAT1 reporter signal | NIH 3T3 STAT1-luciferase reporter, luminescence; 100% = IFN-gamma alone, no compound | activation (% of control), % at 5.5 µM | 2.6% of 200,000 active | AID 932;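 active = activation above the screen-wide mean activation plus 3 SD, cut at about 130% in these data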;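 also: raw ratio to IFN-gamma control signal so 100% means no change and 0% no light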
FLuc inhib CS – inhibits firefly luciferase, flagging false hits in luciferase inhibition screens; P08659; ATPLite firefly luciferase biochemical luminescence, 10 min; inhibition, % at 10 µM; 1.5% of 200,000 active; AID 1006;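 active = inhibition above about 50% when tested at 10 µM, limit read from the data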
Target sequence (P08659 whole entry, looked up): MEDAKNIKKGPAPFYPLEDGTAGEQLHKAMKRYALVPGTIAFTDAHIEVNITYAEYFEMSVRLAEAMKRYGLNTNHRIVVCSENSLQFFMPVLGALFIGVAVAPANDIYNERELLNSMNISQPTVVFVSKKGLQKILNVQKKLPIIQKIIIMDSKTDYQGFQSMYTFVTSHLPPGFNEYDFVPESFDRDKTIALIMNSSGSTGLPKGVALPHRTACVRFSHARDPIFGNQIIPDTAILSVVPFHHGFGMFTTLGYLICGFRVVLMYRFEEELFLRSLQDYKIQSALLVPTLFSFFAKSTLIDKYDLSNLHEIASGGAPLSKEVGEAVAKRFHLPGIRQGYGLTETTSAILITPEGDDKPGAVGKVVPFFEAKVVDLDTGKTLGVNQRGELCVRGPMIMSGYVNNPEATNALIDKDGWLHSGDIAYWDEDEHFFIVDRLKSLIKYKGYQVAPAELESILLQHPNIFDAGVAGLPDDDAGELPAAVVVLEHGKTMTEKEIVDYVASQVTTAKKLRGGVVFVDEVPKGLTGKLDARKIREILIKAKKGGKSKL
NF-kB expr up – NF-kB expression increase, human neuronal cells. fold change at 12.5 µM. NF-kB reporter expression; hits give high values. AID 1239. 1.6% of 190,000 active; in the data active = fold change above about 3.3
FLuc stim CS – affects firefly luciferase, flagging false hits in luciferase stimulation screens; ATPlite luciferase biochemical, luminescence, 10 min; 0 = ATP-free wells, 1 = DMSO control; 200,000 tested, under 10 active; activation factor at 10 µM;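 active = luciferase activation factor, scaled between plate controls, of at least 2 with compound at 10 µM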
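Assay system: Luciferase/luciferin reagent mix; Medium: PBS as buffer for the ATP substrate; Dosing: test compounds dosed from 2 mM stocks in 100% DMSO; Times: 10 min, room temperature; Signal: luminescence from luciferase reaction; Read-out: luciferase activation; Controls: No-ATP low control, compound-free enzyme-plus-ATP high control.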
APP 5'UTR act – activates APP 5'UTR luciferase reporter. 1% of 190,000 active. activation, % at 2 µM. SH-SY5Y APP 5'UTR luciferase reporter, luminescence; zero percent = DMSO vehicle wells;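 active = activation above a set limit, based on mean plus 3 SD of controls, cut at about 140% in these data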
Rad51 HR inh – blocks human Rad51 in homologous recombination. inhibition, % at 10 µM. hRad51 DNA strand exchange, fluorescence dequenching. Q06609. AID 1385. 0.085% of 200,000 active;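 active = inhibition above 40% at the single screening dose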;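 also: 0% = DMSO control wells and 100% = blanks with heterologous ssDNA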
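Material: Human Rad51 nucleoprotein filaments preassembled on unlabelled ssDNA | Also added: Labelled 47-mer dsDNA for strand exchange | Dosing: Single dose, 10 µM final compound | Schedule: 30-min compound preincubation and 15-min exchange, both room temperature | Technique: Fluorescence dequenching at 485/520 nm | Measure: Percent inhibition relative to plate controls and blanks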
Starred values were filed as active, the others as inactive; · = no result shown. Shown are actives, neighbours in structure and some others; about 3.9% of the full set was active somewhere.

SMILES | STAT1 activator | FLuc inhib CS | NF-kB expr up | FLuc stim CS | APP 5'UTR act | Rad51 HR inh
CC(=O)Nc1cccc(/C(C)=N/NC(=O)c2ccc3c(c2)OCO3)c1 | 118 | 75* | · | 0.2 | 66 | ·
O=C(N/N=C/c1ccc(F)cc1)c1cc(-c2ccc3c(c2)OCO3)n[nH]1 | · | · | · | · | · | -14
CC(C)(C)C(=O)NC1(C(F)(F)F)NC(=O)N(c2ccc(F)cc2)C1=O (centres undefined) | 93 | -2 | 1.1 | 1 | 10 | 6
COc1ccc(N2CCN(CCC(N)=O)CC2)cc1 | 100 | -6 | 0.95 | 1.1 | · | 108*
O=C(CSc1nc2ccccc2[nH]1)c1c[nH]c2ccccc12 | 124 | 1 | 1.9 | 1 | 3 | 7
COC(=O)c1cccc(CSc2nc3ccccc3[nH]2)c1 | 110 | 60* | 2.1 | 0.4 | 105 | 1
Cc1cc(C(=O)CSc2nc3ccccc3[nH]2)c(C)n1C | 142* | 17 | 4* | 0.8 | 149* | 0
O=C(CSc1ccccc1)Nc1ccc(C(=O)Nc2ccc(O)cc2)cc1 | 94 | 4 | 1.1 | 1 | -2 | -5
O=C(N/N=C/c1cn(-c2ccccc2)nc1-c1cc2ccccc2o1)c1cccnc1 | 123 | 19 | 1.3 | 0.8 | 148* | -8
OCCN1CCN(CCOc2ccccc2-c2ccccc2)CC1 | 110 | -6 | 1.3 | 1.1 | 1 | 0
Cc1nn(C)c(C)c1CN(Cc1nc(CCC(C)C)no1)C(C)C | 69 | -1 | 1 | 1 | -16 | -2
CNc1nc(-c2ccc(Cl)cc2)cs1 | 132* | 17 | 2.4 | 0.8 | 83 | 2
CCC(CO)[n+]1c(C)cc(/C=C2\Sc3ccccc3N2Cc2ccccc2)cc1C (centres undefined) | 76 | -1 | 1.2 | 1 | 12 | -161
O=c1c2ccccc2nnn1CSc1ncnc2ccccc12 | 82 | -10 | 2.3 | 1.1 | 3 | -1
O=C(Nc1ccc(Cl)cc1)OCc1cn(-c2ccc(Cl)cc2)nn1 | 109 | -6 | 1.4 | 1.1 | · | -1
C(=C\c1ccccc1)/CSc1ccccn1 | 136* | 19 | 2.2 | 0.8 | 54 | 0
Cc1ccc(-c2csc(-c3ccncc3)n2)cc1 | 144* | 10 | 2.6 | 0.9 | 70 | 6
CC(C)=CC(=O)OCc1cc([N+](=O)[O-])cc2c1OCOC2 | 138* | -2 | 0.91 | 1 | 43 | -1
CCCCCCN=C(C)c1ccccc1O | · | · | · | · | · | -16
CCOC(=O)Cn1c(=NC(=O)c2ccc([N+](=O)[O-])s2)sc2ccccc21 | 95 | -7 | 1.4 | 1.1 | -12 | -6
Cc1cc(C(=O)OCc2nc3ccccc3s2)c(C)o1 | 132* | 1 | 2 | 1 | 38 | ·
Cc1cc(/C=C2/NC(=O)NC2=O)c(C)n1-c1ccccn1 | 107 | 49 | 1.4 | 0.5 | -13 | 9
Nc1[nH]nc2nc3ccccc3cc12 | 106 | 6 | 1.1 | 0.9 | 5 | -1
O=C(CCc1nnc(Cc2ccc(-c3ccccc3)cc2)o1)N1CCCC1 | 92 | -8 | 1 | 1.1 | -11 | -28
Cc1ccc(N2CCN(C(=O)c3cc(C(=O)c4ccccc4C)c[nH]3)CC2)c(C)c1 | 104 | -8 | 0.67 | 1.1 | 29 | 43*
SMILES | STAT1 activator | FLuc inhib CS | NF-kB expr up | FLuc stim CS | APP 5'UTR act | Rad51 HR inh
CSc1nc(O)c(/C=C2\C=Nc3ccccc32)[nH]1 | 121 | 60* | 1.5 | 0.4 | 5 | -4
Cc1cccc(CSc2cccc3cccnc23)c1 | 146* | 0 | 3 | 1 | -35 | 1
Oc1ccc(N=Nc2c(O)ccc3ccccc23)cc1 | 93 | 3 | 1.6 | 1 | 22 | 6
COc1cc(C(=O)Nc2ccc(N(C)C)cc2)cc(OC)c1OC | 133* | 8 | 1.3 | 0.9 | 47 | 2
Cc1noc(C(=O)Nc2ccc3c(c2)OCO3)c1Cl | 126 | 9 | 2.5 | 0.9 | 43 | -5
Cc1nn(-c2ccc(Cl)c(Cl)c2)c(=O)c2ccccc12 | 103 | 1 | 1.6 | 1 | -15 | -6
COc1cc(C(=O)Oc2ccccc2/C=N/NC(=O)c2ccc(Cl)cc2)cc(OC)c1OC | 131* | 6 | 1.7 | 0.9 | -40 | 4
COc1ccc(C(=O)O/N=C(\C)c2nccs2)cc1 | 112 | 92* | 1.2 | 0.1 | 20 | ·
Cn1c(=N)n(CC(=O)c2ccc(Br)s2)c2ccccc21 | 146* | -5 | 3.1 | 1.1 | 197* | ·
CN(C)/C=N/c1ncn(-c2ncc(C(F)(F)F)cc2Cl)n1 | 133* | 25 | 0.81 | 0.7 | 77 | -12
O=C(c1ccc(Cl)cc1)c1c[nH]c(C(=O)NNc2ccccc2)c1 | 97 | -2 | 1.3 | 1 | 9 | -6
O=C(Nc1ccc2c(c1)OCO2)c1cccc(Cl)c1 | 129* | 26 | 2.9 | 0.7 | 59 | -1
N#C/C(=N\Nc1ccccc1)C(=N)N1CCCCC1 | 129* | 61* | 4.5* | 0.4 | 112 | 21
c1ccn2c(SCc3cn4ccsc4n3)nnc2c1 | 138* | -2 | 2.2 | 1 | 45 | -9
COc1ccc(C(=O)NNC(=S)Nc2ccccc2)cc1 | 130* | 57* | 6.5* | 0.4 | 141* | -5
CCCS(=O)(=O)N1CCC(C(=O)N2CCc3ccccc3C2)CC1 | 98 | -2 | 1.1 | 1 | 11 | 5
Cc1cccc2nc(COc3ccc(Cl)c4cccnc34)cn12 | 129* | 38 | 1.4 | 0.6 | 38 | 6
CN=c1scc(C)n1/N=C/c1ccc2c(c1)OCO2 | 120 | 58* | 8.6* | 0.4 | 209* | 0
S=C(NCCc1ccccc1)NCc1cccs1 | 98 | 3 | 1.4 | 1 | 31 | 9
Cc1[nH]c2ccccc2c1C1=NNC(=Nc2ccc(F)cc2)SC1 | 101 | -3 | 0.85 | 1 | 1 | -2
COc1cccc(C(=O)Oc2ccccc2/C=C\C(=O)c2cc3ccccc3o2)c1 | 97 | 16 | 21* | 0.8 | 61 | -8
Cc1cc(C)cc(N(CC(=O)Nc2ccc(-c3nc4ccc(C)cc4s3)cc2)S(C)(=O)=O)c1 | 142* | 9 | 1.2 | 0.9 | 57 | -11
CC(C)(C)C(=O)N1CCN(c2nc3ccccc3o2)CC1 | 98 | -2 | 1.1 | 1 | 8 | ·
COc1ccc(NC(=O)Cn2c(NCC(C)O)nc3ccccc32)cc1Cl (centres undefined) | 109 | -11 | 1.2 | 1.1 | 17 | -4
CCOc1ccc(NC(=O)c2ccc(N)cc2)cc1 | 107 | 71* | 1.2 | 0.3 | 19 | -6
Nc1nc(-c2ccc([N+](=O)[O-])cc2)cs1 | 106 | -5 | 1.4 | 1 | -22 | 0
Cc1ccc(OCC(=O)Nc2cccc(-c3nnc(-c4ccccc4)o3)c2)c(C)c1 | 132* | 17 | 0.95 | 0.8 | -5 | -4
CCOC(=O)c1cnc(Nc2nc3ccccc3o2)nc1CSc1ncccn1 | 102 | · | · | · | -6 | -9
c1ccc(COc2ccc(-c3csnn3)cc2)cc1 | 136* | 17 | 3.2 | 0.8 | 24 | 4
